Source: article PMC3272422 (Molecular cancer therapeutics, 2011)
Where two headings read alike, the source gives them in different places.

Tests used:
MDA-MB-468 cells = assay: Toxicity in MDA-MB-468 cells, MTT assay; format: cell-based
BT474 cells = assay: CB1954 toxicity in BT474 cells; format: cell-based; conditions: Homo sapiens
K562 cells = assay: 96 hour toxicity, XTT assay; format: cell-based; conditions: read-out: 96 hour Toxicity in Cells IC50, K562
[1] = tested on: NFκB transcriptional activity in MDA-MB-468 cells; assay: NFκB dual luciferase reporter assay; format: cell-based
In short: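 MDA-MB-468 cells (7×10^5 per 6 cm plate, 24 h attachment) were transfected with 1 µg/plate Cignal NFκB reporter (6× NFκB element-driven firefly, CMV-Renilla) using Oligofectamine in opti-MEM for 5 h at 37 °C. They were then re-fed with RPMI/10% FCS and reseeded into 96-well plates. Cells were pretreated for 1 h with 100 µM NRH and/or 20 ng/mL TNFα, then given test compound (DMSO ≤0.5% final) for 18 h. Passive lysis, dual-luciferase read-out.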

[2] = tested on: NFκB in Renal Carcinoma cells; conditions: cited from earlier work
Recombinant human NQO2 = biological target: T1, Recombinant human NQO2 (Homo sapiens, UniProt P16083); assay: Inhibition of recombinant NQO2 enzymatic activity; format: biochemical; conditions: for IC50: 200 μM NRH, DCPIP; for ΔGexp, experimentally determined binding affinity: derived from IC50 by the Cheng-Prusoff equation
T1 sequence (P16083 1-231): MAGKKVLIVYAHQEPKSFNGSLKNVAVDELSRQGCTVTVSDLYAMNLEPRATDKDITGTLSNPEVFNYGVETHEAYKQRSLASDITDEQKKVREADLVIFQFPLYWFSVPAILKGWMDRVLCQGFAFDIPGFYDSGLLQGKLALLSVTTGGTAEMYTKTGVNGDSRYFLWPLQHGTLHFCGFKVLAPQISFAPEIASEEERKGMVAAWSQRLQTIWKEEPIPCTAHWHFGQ

Recombinant human NQO1 = conditions: previously reported; cited from earlier work
[3] = Homo sapiens, MDA-MB-468, read-out: 3hr toxicity (IC50) Inhibitor alone
[4] = IC50 + BSA, presence of 2 μM BSA
[5] = read-out: IC50 + BSA, presence of 2 μM BSA
[6] = read-out: IC50 – BSA, absence of BSA
[7] = read-out: 96 hour Toxicity in Cells IC50, MDA-MB-468, 96 hour exposure

Row | Compound | IC50 (K562 cells; Homo sapiens, K562, 96 h) | ΔGexp, experimentally determined binding affinity (Recombinant human NQO2) | IC50 (Recombinant human NQO2; [5]) | IC50 (Recombinant human NQO2; [6]) | IC50 (K562 cells; 96 hour exposure) | IC50 (MDA-MB-468 cells; [7]) | further results
1 | NC(=O)c1cc(N2CC2)c([N+](=O)[O-])cc1[N+](=O)[O-] [CB1954, 5-(-aziridin-1-yl)-2,4-dinitrobenzamide, reference compound] |  |  |  |  |  |  | proliferation of MDA-MB-468 cells (MDA-MB-468 cells; 100μM CB1954 plus 100μM NRH, 3 hours): about 25%; IC50 (MDA-MB-468 cells; Homo sapiens, MDA-MB-468, 3 h, read-out: IC50 of CB1954 alone): > 1000 µM; IC50 (BT474 cells; BT-474, read-out: IC50 of CB1954, absence of NRH): > 1000 µM; IC50 (BT474 cells; BT-474, read-out: IC50 of CB1954, presence of 100μM NRH): 1000 µM
2 | Cc1ccc(NC(=O)c2ccc(CN3CCN(C)CC3)cc2)cc1Nc1nccc(-c2cccnc2)n1 [Imatinib, reference compound] | 0.68 ± 0.51 µM |  |  |  |  |  | 
3 | NC(=O)C1=CN([C@@H]2O[C@H](CO)[C@@H](O)[C@H]2O)C=CC1 [NRH, N-ribosyl nicotinamide, reference compound] |  |  |  |  |  |  | toxicity of NRH itself (MDA-MB-468 cells; 1μM to 1mM NRH): no toxicity; NFκB activity (luciferase) ([1]; 100μM NRH, without TNFα): stimulates NFκB activity
4 | Nc1c2ccccc2nc2ccccc12 [NSC13000, 9-aminoacridine] | 1 ± 1.4 µM |  |  |  |  |  | IC50 (MDA-MB-468 cells; [3]): 23 ± 5.1 µM; NFκB transcriptional (luciferase) activity ([1]; 0.1μM NSC13000, cells with or without 100μM NRH): reduces the luciferase activity; basal and induced activity of NFκB [2]: effectively suppressed
5 | CCN(CC)CCCC(C)Nc1c2ccc(Cl)cc2nc2ccc(OC)cc12 (stereo not drawn) [NSC14229, Quinacrine] | 4 ± 3.6 µM | -9.197 kcal/mol |  |  |  |  | IC50 (Recombinant human NQO2; [4]): 8.5 ± 1.6 µM; IC50 (Recombinant human NQO2; IC50 – BSA, absence of BSA): 0.2 ± 0.05 µM; basal and induced activity of NFκB [2]: effectively suppressed
6 | Cc1c2ccncc2c(C)c2c1[nH]c1ccccc12 [NSC71795] |  | -10.07 kcal/mol | 0.24 ± 0.09 µM | 0.05 ± 0.01 µM | 0.73 ± 0.6 µM | 0.27 ± 0.2 µM | 
7 | Cc1c2cnccc2c(C)c2c1c1ccccc1n2CCNCc1ccccc1 [NSC164016] |  | -10.74 kcal/mol | 3 ± 1.21 µM | 0.02 ± 0.01 µM | 0.7 ± 0.29 µM | 0.43 ± 0.24 µM | 
8 | N=C(N)c1ccc(-c2ccc(-c3ccc(C(=N)N)cc3)o2)cc1 [NSC305831] | 27 ± 35 µM | -8.513 kcal/mol |  |  |  |  | IC50 (Recombinant human NQO2; [4]): 2.8 ± 0.61 µM; IC50 (MDA-MB-468 cells; [3]): 114 ± 52 µM
9 | Cc1c(-c2ccc(C(=N)N)cc2)oc(-c2ccc(C(=N)N)cc2)c1C [NSC305836] |  | -10.07 kcal/mol | 0.2 ± 0.09 µM | 0.05 ± 0.01 µM | 5.5 ± 3.6 µM | 3.9 ± 2.5 µM | 
10 | Nc1cc2c(cc1[N+](=O)[O-])[nH]c1c(-c3ccccc3)nccc12 [NSC620318] |  | -9.197 kcal/mol | 4.1 ± 1.05 µM | 0.2 ± 0.01 µM | 35 ± 33 µM | 22 ± 9.1 µM | 
11 | O=C1c2c(c3c4ccccc4[nH]c3c3[nH]c4ccccc4c23)C(=O)N1Cc1ccccc1 [NSC628440] |  | -8.485 kcal/mol | 9.8 ± 0.92 µM | 0.66 ± 0.08 µM | 0.75 ± 0.76 µM | 4 ± 0.021 µM | inhibition of NQO1 (Recombinant human NQO1): relatively weak inhibitor
12 | Oc1ccc(/C=C/c2cc(O)cc(O)c2)cc1 [Resveratrol, reference compound] | 72 ± 5.1 µM |  |  |  |  |  | IC50 (MDA-MB-468 cells; [3]): > 100 µM
